From ChEMBL document CHEMBL4828755, “A sulfonyl fluoride derivative inhibits EGFRL858R/T790M/C797S by covalent modification of the catalytic lysine” (Eur J Med Chem, 2021)
Activity calls are given as the source filed them. No cut-off for these calls is given here.

Key:
[1] = biological target: Epidermal growth factor receptor (Homo sapiens, UniProt P00533, C797S/L858R/T790M); assay: Inhibition of EGFR L858R/T790M/C797S triple mutant (unknown origin) using fluoresceine-labelled poly-GT peptide as substrate incubated for 1 hr by TR-FRET assay
Epidermal growth factor receptor, sequence (P00533 25-1210 T790M/C797S/L858R limits assumed): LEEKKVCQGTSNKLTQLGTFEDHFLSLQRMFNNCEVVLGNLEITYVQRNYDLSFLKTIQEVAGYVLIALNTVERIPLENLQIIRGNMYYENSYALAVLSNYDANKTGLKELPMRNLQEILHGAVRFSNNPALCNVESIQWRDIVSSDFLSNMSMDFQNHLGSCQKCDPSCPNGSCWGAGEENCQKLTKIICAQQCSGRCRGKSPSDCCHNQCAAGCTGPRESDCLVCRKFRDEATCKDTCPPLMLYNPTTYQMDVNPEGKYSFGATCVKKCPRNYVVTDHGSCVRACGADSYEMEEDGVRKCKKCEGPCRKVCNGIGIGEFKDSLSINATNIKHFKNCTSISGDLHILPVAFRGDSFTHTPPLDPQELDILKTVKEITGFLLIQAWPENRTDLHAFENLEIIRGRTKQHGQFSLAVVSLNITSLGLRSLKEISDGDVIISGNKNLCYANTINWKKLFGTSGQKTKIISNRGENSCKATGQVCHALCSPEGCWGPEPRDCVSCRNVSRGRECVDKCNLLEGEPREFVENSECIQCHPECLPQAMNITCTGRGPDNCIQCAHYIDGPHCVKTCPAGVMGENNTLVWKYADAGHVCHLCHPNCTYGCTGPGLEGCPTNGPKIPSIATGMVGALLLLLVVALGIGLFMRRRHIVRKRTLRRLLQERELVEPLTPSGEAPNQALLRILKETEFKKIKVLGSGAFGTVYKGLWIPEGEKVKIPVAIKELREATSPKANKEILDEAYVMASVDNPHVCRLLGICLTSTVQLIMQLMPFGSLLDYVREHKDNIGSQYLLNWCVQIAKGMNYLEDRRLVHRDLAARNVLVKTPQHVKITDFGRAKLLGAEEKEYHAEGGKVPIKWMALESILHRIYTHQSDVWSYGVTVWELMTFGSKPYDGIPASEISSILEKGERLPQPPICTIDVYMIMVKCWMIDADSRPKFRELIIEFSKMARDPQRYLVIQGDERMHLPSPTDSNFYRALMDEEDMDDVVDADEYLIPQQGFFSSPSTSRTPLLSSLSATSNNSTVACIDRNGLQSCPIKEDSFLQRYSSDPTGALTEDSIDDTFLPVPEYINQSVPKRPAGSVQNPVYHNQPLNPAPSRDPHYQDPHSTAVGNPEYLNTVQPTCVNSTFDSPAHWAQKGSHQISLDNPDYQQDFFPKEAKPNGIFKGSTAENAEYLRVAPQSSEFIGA

[2] = biological target: RAC-beta serine/threonine-protein kinase (Homo sapiens) (UniProt P31751); assay: Inhibition of His-tagged full length human recombinant AKT2 expressed in baculovirus expression system at 1 uM by Z'-LYTE assay
RAC-beta serine/threonine-protein kinase (Homo sapiens), sequence (P31751 whole entry): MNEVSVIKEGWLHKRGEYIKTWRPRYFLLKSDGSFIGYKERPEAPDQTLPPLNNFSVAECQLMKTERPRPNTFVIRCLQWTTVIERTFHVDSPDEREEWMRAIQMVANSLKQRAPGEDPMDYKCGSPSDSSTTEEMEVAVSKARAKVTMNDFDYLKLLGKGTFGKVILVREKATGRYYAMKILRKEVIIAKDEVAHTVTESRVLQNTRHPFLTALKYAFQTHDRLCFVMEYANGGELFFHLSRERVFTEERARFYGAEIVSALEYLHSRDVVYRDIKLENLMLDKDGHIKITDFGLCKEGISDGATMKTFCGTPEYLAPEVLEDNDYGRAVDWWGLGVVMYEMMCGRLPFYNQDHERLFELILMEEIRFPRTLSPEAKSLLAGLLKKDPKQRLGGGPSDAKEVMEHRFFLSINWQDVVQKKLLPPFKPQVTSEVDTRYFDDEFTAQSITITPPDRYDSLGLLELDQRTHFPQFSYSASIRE
Summary of the method: (§1)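 Z'-LYTE FRET kinase panel; phosphorylation of a reference peptide measured with ATP at each enzyme's Km. Compounds tested in 1% DMSO at 0.1 and/or 1 μM. Values are means of two independent experiments with standard deviations.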

[3] = biological target: AMP-activated protein kinase, AMPK (Homo sapiens) (UniProt P54646+O43741+P54619+Q9UGJ0+Q9Y478+Q13131+Q9UGI9); assay: Inhibition of human recombinant AMPK at 1 uM by Z'-LYTE assay; type: protein-complex assay; summary of the method: as §1
[4] = biological target: T1, Aurora kinase A (Homo sapiens) (UniProt O14965); assay: Inhibition of His-tagged human full length recombinant AURKA expressed in baculovirus expression system at 1 uM by Z'-LYTE assay; summary of the method: as §1
T1 sequence (whole entry): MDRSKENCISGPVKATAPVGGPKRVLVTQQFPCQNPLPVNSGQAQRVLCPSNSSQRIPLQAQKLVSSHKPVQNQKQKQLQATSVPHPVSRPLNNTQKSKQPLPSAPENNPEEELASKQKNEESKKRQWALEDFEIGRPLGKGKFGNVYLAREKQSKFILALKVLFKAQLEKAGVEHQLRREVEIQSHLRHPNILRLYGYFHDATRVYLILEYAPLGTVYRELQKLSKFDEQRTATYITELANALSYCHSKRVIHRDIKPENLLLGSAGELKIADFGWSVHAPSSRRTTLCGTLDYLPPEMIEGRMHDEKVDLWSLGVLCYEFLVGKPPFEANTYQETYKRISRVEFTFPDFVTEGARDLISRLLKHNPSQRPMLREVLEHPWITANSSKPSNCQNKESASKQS

[5] = biological target: Cyclin-dependent kinase 2 (Homo sapiens) (UniProt P24941); assay: Inhibition of human recombinant CDK2 at 1 uM by Z'-LYTE assay; summary of the method: as §1
[6] = biological target: Cyclin-dependent kinase 5 (Homo sapiens) (UniProt Q00535); assay: Inhibition of GST/His-tagged human full length recombinant CDK5 expressed in baculovirus expression system at 1 uM by Z'-LYTE assay; summary of the method: as §1
Cyclin-dependent kinase 5 (Homo sapiens), sequence (Q00535 whole entry, looked up): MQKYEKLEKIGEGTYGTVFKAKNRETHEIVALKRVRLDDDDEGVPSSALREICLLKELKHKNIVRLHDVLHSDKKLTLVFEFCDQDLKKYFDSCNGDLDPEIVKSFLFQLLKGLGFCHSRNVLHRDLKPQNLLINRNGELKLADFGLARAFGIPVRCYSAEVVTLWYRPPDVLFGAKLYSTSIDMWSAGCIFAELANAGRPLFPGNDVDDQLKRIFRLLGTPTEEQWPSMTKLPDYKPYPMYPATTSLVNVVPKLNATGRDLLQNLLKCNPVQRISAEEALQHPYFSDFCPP

[7] = biological target: Tyrosine-protein kinase Blk (Homo sapiens) (UniProt P51451); assay: Inhibition of His-tagged human full length recombinant BLK expressed in baculovirus expression system at 1 uM by Z'-LYTE assay; summary of the method: as §1
Tyrosine-protein kinase Blk (Homo sapiens), sequence (P51451 2-505 limits assumed): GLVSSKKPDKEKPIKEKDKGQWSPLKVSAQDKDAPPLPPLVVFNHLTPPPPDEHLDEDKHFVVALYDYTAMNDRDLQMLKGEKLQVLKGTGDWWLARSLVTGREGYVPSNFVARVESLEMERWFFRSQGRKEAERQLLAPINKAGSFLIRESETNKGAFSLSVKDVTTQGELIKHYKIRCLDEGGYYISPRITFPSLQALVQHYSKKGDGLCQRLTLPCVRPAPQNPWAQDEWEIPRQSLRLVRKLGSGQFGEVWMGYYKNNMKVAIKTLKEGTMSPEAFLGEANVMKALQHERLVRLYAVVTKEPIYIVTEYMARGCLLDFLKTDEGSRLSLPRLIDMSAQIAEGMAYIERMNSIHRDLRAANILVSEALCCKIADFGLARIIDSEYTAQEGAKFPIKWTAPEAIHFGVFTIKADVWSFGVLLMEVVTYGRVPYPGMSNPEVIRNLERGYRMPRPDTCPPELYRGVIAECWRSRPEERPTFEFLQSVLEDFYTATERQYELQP

[8] = biological target: Tyrosine-protein kinase Lck (Homo sapiens) (UniProt P06239); assay: Inhibition of human recombinant LCK at 1 uM by Z'-LYTE assay; summary of the method: as §1
Tyrosine-protein kinase Lck (Homo sapiens), sequence (P06239 2-509 limits assumed): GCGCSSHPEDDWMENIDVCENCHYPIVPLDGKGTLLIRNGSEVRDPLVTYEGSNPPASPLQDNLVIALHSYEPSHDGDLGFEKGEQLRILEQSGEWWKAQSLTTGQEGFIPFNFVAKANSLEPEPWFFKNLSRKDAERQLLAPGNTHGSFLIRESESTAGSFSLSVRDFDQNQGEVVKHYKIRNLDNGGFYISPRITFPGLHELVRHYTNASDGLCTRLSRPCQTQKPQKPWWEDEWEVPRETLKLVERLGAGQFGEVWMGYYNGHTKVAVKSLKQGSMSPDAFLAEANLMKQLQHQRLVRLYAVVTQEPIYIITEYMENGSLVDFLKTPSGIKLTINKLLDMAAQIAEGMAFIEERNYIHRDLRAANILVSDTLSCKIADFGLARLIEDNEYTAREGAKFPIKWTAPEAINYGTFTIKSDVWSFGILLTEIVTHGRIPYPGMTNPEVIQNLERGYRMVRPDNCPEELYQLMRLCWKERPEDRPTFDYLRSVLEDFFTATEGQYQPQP

[9] = biological target: Proto-oncogene tyrosine-protein kinase Src (Homo sapiens) (UniProt P12931); assay: Inhibition of C-terminal His-tagged human recombinant SRC expressed in baculovirus expression system at 1 uM by Z'-LYTE assay; summary of the method: as §1
Proto-oncogene tyrosine-protein kinase Src (Homo sapiens), sequence (P12931 2-536 limits assumed): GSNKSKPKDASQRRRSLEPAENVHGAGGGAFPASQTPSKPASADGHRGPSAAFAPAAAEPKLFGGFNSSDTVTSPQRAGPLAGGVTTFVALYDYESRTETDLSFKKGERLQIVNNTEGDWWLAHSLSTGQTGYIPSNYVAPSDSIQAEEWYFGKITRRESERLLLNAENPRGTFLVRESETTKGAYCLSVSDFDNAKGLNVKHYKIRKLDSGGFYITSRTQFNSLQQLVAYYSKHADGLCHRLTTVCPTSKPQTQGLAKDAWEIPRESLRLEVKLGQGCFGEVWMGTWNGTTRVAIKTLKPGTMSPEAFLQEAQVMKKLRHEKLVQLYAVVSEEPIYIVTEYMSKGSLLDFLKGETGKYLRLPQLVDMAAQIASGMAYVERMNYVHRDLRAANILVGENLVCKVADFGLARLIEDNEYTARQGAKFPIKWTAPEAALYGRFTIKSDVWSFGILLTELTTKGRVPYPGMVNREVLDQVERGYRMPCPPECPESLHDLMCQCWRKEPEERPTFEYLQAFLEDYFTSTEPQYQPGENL

[10] = biological target: Mitogen-activated protein kinase 3 (Homo sapiens) (UniProt P27361); assay: Inhibition of GST-tagged human full length recombinant ERK1 expressed in Escherichia coli at 1 uM by Z'-LYTE assay; summary of the method: as §1
[11] = biological target: Fibroblast growth factor receptor 4 (Homo sapiens) (UniProt P22455); assay: Inhibition of His-tagged human recombinant FGFR4 ([…] residues) expressed in baculovirus expression system at 1 uM by Z'-LYTE assay; summary of the method: as §1
[12] = biological target: T2, Inhibitor of nuclear factor kappa-B kinase subunit beta (Homo sapiens) (UniProt O14920); assay: Inhibition of GST-tagged human full length recombinant IKKbeta expressed in baculovirus expression system at 1 uM by Z'-LYTE assay; summary of the method: as §1
T2 sequence (whole entry): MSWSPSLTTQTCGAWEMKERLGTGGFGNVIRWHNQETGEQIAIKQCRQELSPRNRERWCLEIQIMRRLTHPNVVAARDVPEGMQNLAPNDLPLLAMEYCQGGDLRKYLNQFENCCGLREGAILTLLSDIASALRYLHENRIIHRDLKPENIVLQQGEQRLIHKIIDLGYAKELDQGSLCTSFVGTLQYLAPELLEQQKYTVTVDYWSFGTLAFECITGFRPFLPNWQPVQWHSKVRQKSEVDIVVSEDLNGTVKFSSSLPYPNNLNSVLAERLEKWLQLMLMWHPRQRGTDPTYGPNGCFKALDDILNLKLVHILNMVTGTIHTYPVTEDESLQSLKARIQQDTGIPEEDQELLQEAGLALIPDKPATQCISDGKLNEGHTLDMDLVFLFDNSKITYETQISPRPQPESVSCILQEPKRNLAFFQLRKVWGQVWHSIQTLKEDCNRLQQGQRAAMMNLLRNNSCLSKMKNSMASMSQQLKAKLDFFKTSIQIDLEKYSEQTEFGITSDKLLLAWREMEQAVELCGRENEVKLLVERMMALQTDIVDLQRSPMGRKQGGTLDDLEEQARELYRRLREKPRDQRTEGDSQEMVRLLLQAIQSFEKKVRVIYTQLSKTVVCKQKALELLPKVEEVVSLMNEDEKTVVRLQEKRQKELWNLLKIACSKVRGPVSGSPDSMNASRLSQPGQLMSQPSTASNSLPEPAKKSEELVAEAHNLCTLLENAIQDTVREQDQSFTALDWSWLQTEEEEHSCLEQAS

[13] = biological target: Tyrosine-protein kinase JAK1 (Homo sapiens) (UniProt P23458); assay: Inhibition of GST-tagged human recombinant JAK1 (866 to 1154 residues) expressed in baculovirus expression system at 1 uM by Z'-LYTE assay; summary of the method: as §1
[14] = biological target: Mitogen-activated protein kinase 14 (Homo sapiens) (UniProt Q16539); assay: Inhibition of GST-tagged human full length recombinant p38 alpha expressed in Escherichia coli at 1 uM by Z'-LYTE assay; summary of the method: as §1
[15] = biological target: Platelet-derived growth factor receptor alpha (Homo sapiens) (UniProt P16234); assay: Inhibition of GST-tagged human recombinant PDGFR alpha (550 to 1089 residues) expressed in baculovirus expression system at 1 uM by Z'-LYTE assay; summary of the method: as §1
[16] = biological target: Rho-associated protein kinase 1 (Homo sapiens) (UniProt Q13464); assay: Inhibition of GST-tagged human recombinant ROCK1 (1 to 535 residues) expressed in baculovirus expression system at 1 uM by Z'-LYTE assay; summary of the method: as §1
Rho-associated protein kinase 1 (Homo sapiens), sequence (Q13464 2-1354 limits assumed): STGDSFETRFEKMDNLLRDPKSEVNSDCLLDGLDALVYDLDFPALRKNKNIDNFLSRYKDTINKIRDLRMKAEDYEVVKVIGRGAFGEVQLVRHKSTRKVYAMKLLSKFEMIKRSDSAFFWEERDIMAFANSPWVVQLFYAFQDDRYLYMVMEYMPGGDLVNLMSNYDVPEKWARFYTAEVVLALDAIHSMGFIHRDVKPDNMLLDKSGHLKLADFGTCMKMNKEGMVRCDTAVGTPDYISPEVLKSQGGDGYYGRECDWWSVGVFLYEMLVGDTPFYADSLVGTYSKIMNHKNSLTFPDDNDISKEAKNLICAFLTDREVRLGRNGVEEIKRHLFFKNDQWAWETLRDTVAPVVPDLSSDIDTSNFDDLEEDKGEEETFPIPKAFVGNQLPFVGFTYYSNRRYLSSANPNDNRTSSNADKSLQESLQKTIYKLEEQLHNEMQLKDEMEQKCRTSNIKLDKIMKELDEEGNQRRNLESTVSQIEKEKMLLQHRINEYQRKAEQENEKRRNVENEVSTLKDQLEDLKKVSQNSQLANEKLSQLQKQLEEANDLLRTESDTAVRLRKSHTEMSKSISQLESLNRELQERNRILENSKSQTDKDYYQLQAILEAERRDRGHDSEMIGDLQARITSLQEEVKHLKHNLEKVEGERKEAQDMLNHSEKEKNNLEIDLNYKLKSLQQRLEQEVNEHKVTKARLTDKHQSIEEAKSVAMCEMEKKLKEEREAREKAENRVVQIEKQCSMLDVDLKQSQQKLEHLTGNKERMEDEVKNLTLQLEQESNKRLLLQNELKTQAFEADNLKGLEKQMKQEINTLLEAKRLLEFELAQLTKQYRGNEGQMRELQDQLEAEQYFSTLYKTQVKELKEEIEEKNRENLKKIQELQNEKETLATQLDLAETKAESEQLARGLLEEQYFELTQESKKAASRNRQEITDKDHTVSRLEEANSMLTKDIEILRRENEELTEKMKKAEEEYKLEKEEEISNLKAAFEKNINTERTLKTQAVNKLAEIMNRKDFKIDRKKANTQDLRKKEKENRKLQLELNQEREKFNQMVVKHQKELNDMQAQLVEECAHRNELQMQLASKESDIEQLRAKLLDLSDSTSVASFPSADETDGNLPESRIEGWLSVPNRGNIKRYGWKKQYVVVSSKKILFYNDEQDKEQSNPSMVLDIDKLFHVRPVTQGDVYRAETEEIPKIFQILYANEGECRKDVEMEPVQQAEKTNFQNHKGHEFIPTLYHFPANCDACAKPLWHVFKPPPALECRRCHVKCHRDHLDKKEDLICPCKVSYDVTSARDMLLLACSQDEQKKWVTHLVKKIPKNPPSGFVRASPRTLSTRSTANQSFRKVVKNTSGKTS

[17] = biological target: Vascular endothelial growth factor receptor 2 (Homo sapiens) (UniProt P35968); assay: Inhibition of His-tagged human recombinant VEGFR2 (789 to 1356 residues) expressed in baculovirus expression system at 1 uM by Z'-LYTE assay; summary of the method: as §1
BaF3 [18] = assay: Cytotoxicity against mouse BaF3 cells harboring EGFR L858R/T790M/C797S triple mutant assessed as inhibition of cell proliferation measured after 72 hrs by MTS assay; type: functional, cell-based; conditions: BaF3, 72 h
Summary of the method: (§2)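 Ba/F3 cells carrying the respective EGFR triple mutant, grown in RPMI-1640 with 2 mM glutamine and 10% FBS at 37°C, 5% CO2. Seeded 20000 cells/well and treated the same day with increasing concentrations (DMSO ≤0.1% final). Viability read by MTS after 72 h, expressed as % inhibition versus untreated controls; at least three independent experiments.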

BaF3 [19] = assay: Cytotoxicity against mouse BaF3 cells harboring EGFR del19/T790M/C797S triple mutant assessed as inhibition of cell proliferation measured after 72 hrs by MTS assay; type: functional, cell-based; summary of the method: as §2

COc1cc(N2CCN(C(C)=O)CC2)ccc1Nc1ncc(Cl)c(Nc2cccc(NC(C)=O)c2)n1 was tested, and the IC50 [1] was 1100 nM, the inhibition [2] was “inactive” and the inhibition [3] was “inactive”. The inhibition [4] was “inactive”, the inhibition [5] was “inactive” and the inhibition [6] was “inactive”. The inhibition [7] was “inactive”, the inhibition [8] was “inactive” and the inhibition [9] was “inactive”. For the same compound, the inhibition [10] was “inactive”, the inhibition [11] was “inactive” and the inhibition [12] was “inactive”. The inhibition [13] was “Active”, the inhibition [14] was “inactive” and the inhibition [15] was “Active”. For the same compound, the inhibition [16] was “inactive” and the inhibition [17] was “Active”.
COc1cc(N2CCN(C(C)=O)CC2)ccc1Nc1ncc(Cl)c(Nc2cccc(NCCS(=O)(=O)F)c2)n1 was tested, and the IC50 [1] was 458 nM.
Work on COc1cc(N2CCN(C(C)=O)CC2)ccc1Nc1ncc(Cl)c(Nc2cccc(C(=O)Oc3ccc(F)cc3)c2)n1 yielded an IC50 [1] of over 10000 nM.
C=CS(=O)(=O)Nc1cccc(Nc2nc(Nc3ccc(N4CCN(C(C)=O)CC4)cc3OC)ncc2Cl)c1 gave an IC50 [1] of 675 nM.
For COc1cc(N2CCN(C(C)=O)CC2)ccc1Nc1ncc(Cl)c(Nc2cccc(NC(=O)CCl)c2)n1, the IC50 [1] was 946 nM.
With C=CC(=O)Nc1cc(Nc2nccc(-c3cn(C)c4ccccc34)n2)c(OC)cc1N(C)CCN(C)C [OSIMERTINIB] the IC50 (BaF3 [18]) was over 3000 nM and the Activity (BaF3 [19]) was “inactive”.
